SR-BI uptake up – enhances SR-BI lipid uptake from DiI-HDL; CHO ldlA[mSR-BI] cells, DiI-HDL uptake fluorescence, 3 h; 100 = double the neutral-control signal; activation, % at 12.5 µM; 320,000 tested, 0.096% active;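 active = mean replicate activation of at least 60% and every replicate at or above 60%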
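Material – SR-BI-overexpressing, LDLR-lacking CHO cells · Medium – BSA-supplemented, HEPES-buffered Ham's F12, pH 7.4 · Doses – single concentration · Times – compound with DiI-HDL co-incubation, 3 h at 37 °C · Measured by – bottom-read fluorescence, 550/595 nm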
Yeast superoxide – caloric restriction mimetics inhibiting age-related superoxide in yeast. S. cerevisiae aged cells, superoxide DHE fluorescence; stronger effect = lower value. superoxide response (% of plate mean), % at 10 µM. 330,000 tested, 0.18% active;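 active = superoxide response under a set limit, about three screen SD below normal, cut at about 65% in these data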;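 note: yeast aged for seven days with compound at 30 °C before DHE staining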
AHR act – human AHR activation; 320,000 tested, 2.5% active; activation, % at 5 µM; AID 2796; AHR-responsive luciferase reporter cells, luminescence; P35869; in the data active = activation above about 47%
SMARCA2 act – SMARCA2 function activation, primary screen; MG213 cells, MMTV-luciferase reporter, dexamethasone, overnight; activation, % at 9.1 µM; 370,000 tested, 1% active; in the data active = activation above about 7.8%
Hep lipid drop – modulators of hepatic lipid droplet formation. inhibition, % at 6.5 µM. AML12 mouse hepatocytes, oleate lipid droplets, BODIPY imaging. AID 1656. 240,000 tested, 0.4% active;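 active = lipid droplet intensity inhibited by at least 50%, with more than 500 cells counted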
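Technique: fluorescence imaging, 20x objective, two fields per well / Assay system: AML12 hepatocytes (mouse) / Measure: % inhibition of lipid droplet signal / Doses: 6.5 µM single-point dosing / Incubation: overnight exposure / Reagent: 100 µM oleic acid challenge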
SR-BI DiI inh – inhibitors of mouse SR-BI mediated HDL lipid uptake; 320,000 tested, 0.96% active; AID 488896; ldlA[mSR-BI] CHO cells, DiI-HDL uptake fluorescence, 3 h; inhibition, % at 12.5 µM;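 active = mean replicate inhibition of at least 70% and a set share of replicates each scoring 70 or more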
Target sequence (Q61009 whole entry, looked up): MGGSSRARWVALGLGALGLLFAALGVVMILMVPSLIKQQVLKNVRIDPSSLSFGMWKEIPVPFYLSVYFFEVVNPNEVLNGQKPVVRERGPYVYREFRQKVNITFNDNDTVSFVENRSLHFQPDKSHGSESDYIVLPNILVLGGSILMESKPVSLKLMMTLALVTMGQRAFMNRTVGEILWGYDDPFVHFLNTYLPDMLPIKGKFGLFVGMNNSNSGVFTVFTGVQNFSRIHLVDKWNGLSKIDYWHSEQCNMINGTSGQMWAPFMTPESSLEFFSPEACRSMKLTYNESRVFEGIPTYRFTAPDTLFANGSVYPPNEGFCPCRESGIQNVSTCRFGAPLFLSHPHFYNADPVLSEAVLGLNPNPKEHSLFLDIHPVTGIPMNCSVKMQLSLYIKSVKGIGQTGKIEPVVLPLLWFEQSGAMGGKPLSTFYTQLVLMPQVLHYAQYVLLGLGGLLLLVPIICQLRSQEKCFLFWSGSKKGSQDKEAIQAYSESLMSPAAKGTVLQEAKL
AHR act confirm – confirmation of human aryl hydrocarbon receptor activators. activation, % at 9 µM. shares compounds with AHR act. 2,300 tested, 87% active. human cells, AHR-responsive luciferase reporter, luminescence; in the data active = activation above about 49%;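 note: HepG2 hepatoma cells carrying a DRE-driven firefly luciferase reporter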
PXR act counter – PXR activation, counter-screen for AHR activators; shares compounds with AHR act; cell-based PXR reporter, luciferase luminescence; activation, % at 11.6 µM; 2,300 tested, 88% active; in the data active = activation above about 11%;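 note: human hepatoma DPX-2 cells expressing full-length human PXR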
A number is an active result. Sampled rows, rich in hits. Any-hit rate of the full collection: about 4.3%.

Results for CC(CCN1CCC(C(O)(c2ccccc2)c2ccccc2)CC1)Oc1ccccc1C#N (stereo unspecified) ?
SMARCA2 act: inactive

Results for COc1ccc([N+](=O)[O-])cc1N/C(=N/S(=O)(=O)c1ccccc1)c1ccccc1 ?
SR-BI uptake up: inactive; Yeast superoxide: inactive; AHR act: 113; SMARCA2 act: inactive; Hep lipid drop: inactive; SR-BI DiI inh: 73; AHR act confirm: 84; PXR act counter: 133

What do the screens show for `Cc1nnc(Nc2ccc3c(c2)OCO3)c2ccccc12`?
Yeast superoxide: inactive; AHR act: 84; SMARCA2 act: inactive; AHR act confirm: 105; PXR act counter: 161

How did Cn1ccc2cc3c(cc21)CCN3C(=O)Nc1cccnc1 do in these assays?
SR-BI uptake up: inactive; Yeast superoxide: inactive; AHR act: 118; SMARCA2 act: inactive; SR-BI DiI inh: inactive; AHR act confirm: 83; PXR act counter: 31

How did CC(C)(C)c1cnnn1-c1ccc(/C=N/Nc2ccc([N+](=O)[O-])cc2)cc1 do in these assays?
SR-BI uptake up: inactive; Yeast superoxide: inactive; AHR act: 83; SMARCA2 act: inactive; Hep lipid drop: inactive; SR-BI DiI inh: inactive; AHR act confirm: 55; PXR act counter: 35

How did Cc1ccc(S(=O)(=O)N2CC=C(C(=O)NC3CCCC3)CC2)cc1 do in these assays?
SR-BI uptake up: inactive; Yeast superoxide: inactive; AHR act: inactive; SMARCA2 act: inactive; Hep lipid drop: inactive; SR-BI DiI inh: inactive

Results for Nc1ccc(Br)c2c1C(=O)c1ccccc1C2=O ?
Yeast superoxide: inactive; AHR act: 95; AHR act confirm: 58; PXR act counter: 16

How did OC(c1ccccc1)(c1ccccc1)C1CCN(CCCOc2ccc(OC(F)(F)F)cc2)CC1 do in these assays?
SMARCA2 act: inactive

Results for COc1ccc(-c2[nH]c(-c3ccccc3)nc2SCC(=O)Nc2nccs2)cc1 ?
SR-BI uptake up: inactive; Yeast superoxide: inactive; AHR act: 109; SMARCA2 act: inactive; Hep lipid drop: inactive; SR-BI DiI inh: inactive; AHR act confirm: 78; PXR act counter: 42

How did COc1ccc2ccccc2c1CN1CCN(c2ncc(Cc3ccccc3)cn2)CC1 do in these assays?
SMARCA2 act: inactive

What do the screens show for `Cn1nc(C(=O)Nc2ccccc2N2CCCC2)c2ccccc2c1=O`?
Yeast superoxide: inactive; AHR act: 114; SMARCA2 act: inactive; Hep lipid drop: inactive; SR-BI DiI inh: inactive; AHR act confirm: 82; PXR act counter: 74

How did COC(=O)CCN(Cc1ccc(OC)cc1OC)S(=O)(=O)c1ccccc1Br do in these assays?
SMARCA2 act: inactive

Results for COc1ccc(C(=O)N/C(=C\c2cn(C)c3ccccc23)C(=O)OCCN(C)C)cc1 ?
SR-BI uptake up: inactive; Yeast superoxide: inactive; AHR act: 100; SMARCA2 act: inactive; Hep lipid drop: inactive; SR-BI DiI inh: inactive; AHR act confirm: 109; PXR act counter: 94

What do the screens show for `O=C(Nc1ccc(S(=O)(=O)N2CCCC2)cc1)c1ccc(Br)o1`?
SR-BI uptake up: inactive; Yeast superoxide: inactive; AHR act: inactive; SMARCA2 act: inactive; Hep lipid drop: inactive; SR-BI DiI inh: inactive

How did OCCNCc1cc(Br)ccc1OCc1ccccc1Cl do in these assays?
SR-BI uptake up: inactive; Yeast superoxide: inactive; AHR act: 119; SMARCA2 act: inactive; Hep lipid drop: inactive; SR-BI DiI inh: inactive; AHR act confirm: 85; PXR act counter: 40

Results for O=C(Nc1cccc(-c2cn3ccsc3n2)c1)c1ccccc1 ?
Yeast superoxide: inactive; AHR act: 82; SMARCA2 act: inactive; AHR act confirm: 72; PXR act counter: 14

How did O=C(Nc1ccc(Cl)cc1)c1cccc(S(=O)(=O)Nc2ccccn2)c1 do in these assays?
SR-BI uptake up: inactive; Yeast superoxide: inactive; AHR act: 91; SMARCA2 act: inactive; Hep lipid drop: inactive; SR-BI DiI inh: inactive; AHR act confirm: 77; PXR act counter: 34

Results for CCCOc1ncnc2c1[nH]c1ccc(OC)cc12 ?
SR-BI uptake up: inactive; Yeast superoxide: inactive; AHR act: inactive; SMARCA2 act: inactive; Hep lipid drop: inactive; SR-BI DiI inh: inactive

Results for S=C(Nc1ccc(Cl)cc1)c1nc2ccccc2s1 ?
SR-BI uptake up: inactive; Yeast superoxide: inactive; AHR act: 130; SMARCA2 act: inactive; SR-BI DiI inh: inactive; AHR act confirm: 112; PXR act counter: 13

Results for CCNC(=O)/C(C#N)=C/c1c(N2CCN(c3ccccc3)CC2)nc2c(C)cccn2c1=O ?
SR-BI uptake up: inactive; Yeast superoxide: inactive; AHR act: 80; SMARCA2 act: inactive; Hep lipid drop: inactive; SR-BI DiI inh: inactive; AHR act confirm: 69; PXR act counter: 19

How did COc1ccc(CCN2CCC(CN3C(=S)NC[C@@H]3Cc3ccccc3)CC2)cc1OC do in these assays?
SMARCA2 act: inactive

Results for CC(C)Sc1nnc(NC(=O)c2ccc3c(c2)OCO3)s1 ?
SR-BI uptake up: inactive; Yeast superoxide: inactive; AHR act: 110; SMARCA2 act: inactive; Hep lipid drop: inactive; SR-BI DiI inh: inactive; AHR act confirm: inactive; PXR act counter: 27

What do the screens show for `CCOCCCNC(=O)C1CCN(S(=O)(=O)c2cc3c(cc2Br)CCN3C(=O)CC)CC1`?
SMARCA2 act: inactive

Results for CCOC(=O)Cn1cc(CN2CCS(=O)(=O)N(Cc3ccc(C)cc3)C(C(=O)OC)C2)nn1 (stereo unspecified) ?
SMARCA2 act: inactive

What do the screens show for `O=C(Cc1ccccn1)c1ccc(Cl)cc1`?
SR-BI uptake up: inactive; Yeast superoxide: inactive; AHR act: inactive; SMARCA2 act: inactive; SR-BI DiI inh: inactive

How did O=C(Nc1cccc2nsnc12)c1ccc2c(c1)OCO2 do in these assays?
SR-BI uptake up: inactive; Yeast superoxide: inactive; AHR act: 118; SMARCA2 act: inactive; SR-BI DiI inh: inactive; AHR act confirm: 127; PXR act counter: 30

How did O=C(N/N=C/c1ccc(O)cc1)c1ccc(COc2cc(Cl)ccc2Cl)o1 do in these assays?
SR-BI uptake up: inactive; Yeast superoxide: inactive; AHR act: 115; SMARCA2 act: inactive; SR-BI DiI inh: inactive; AHR act confirm: 83; PXR act counter: 28

How did Cc1cc(O)cc(=O)n1-c1ccc(Cl)c(C(F)(F)F)c1 do in these assays?
SMARCA2 act: inactive
